The EternaBench riboswitch data

Tested on: MS2 coat protein
Assay: apparent Kd, MS2 coat protein; higher = weaker binding; RNA-MaP array; FMN 200 µM where present
Summary of the method: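 Stalled E. coli RNA polymerase transcribed each design on Illumina sequencing-chip clusters. The clusters were titrated with SNAP-549-labelled MS2 coat protein, starting at 0.7 or 1.5 nM and doubling up to 3 µM, first without ligand and then with constant ligand, in 100 mM Tris-HCl pH 7.5, 80 mM KCl, 4 mM MgCl2, BSA, DTT, yeast tRNA and Tween-20. Green signal was normalised to red-channel RNA signal and to the control-cluster median Fmax. The apparent Kd is the median of filtered binding-curve fits made for each cluster.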

[1] = designed as: ON switch for flavin mononucleotide, no ligand
[2] = ligand present: flavin mononucleotide, designed as: ON switch for flavin mononucleotide
[3] = designed as: OFF switch for flavin mononucleotide, no ligand
[4] = ligand present: flavin mononucleotide, designed as: OFF switch for flavin mononucleotide

| Sequence | apparent Kd [1] [nM] | apparent Kd [2] [nM] | apparent Kd [3] [nM] | apparent Kd [4] [nM] |
| --- | --- | --- | --- | --- |
| AGCGAACAGGCUAACAUGAGGAUCACCCAUGUGGACUCAUGGUAGGAUAUCGGGAAGGAGGAAACCGAGAAGGGCCGGUGAGCC | 440 | 229 | – | – |
| AAUUGACAUGAGGAUCACCCAUGUCCACCAAACGGAGGAUAUUGGGCGGCAAAACGUUGUUAAGAAGGCCGAAAUU | 34.1 | 88.3 | – | – |
| AAAACGGUAGGAUAUACAUGAGGAUCACCCAUGUUAAAUUUAAAAAUAAAAUUAAAAUGUAGAAGGACCAAAAA | – | – | 32 | 32.3 |
| GAUCAACAUGAGGAUCACCCAUGUGAGGAUAUGAUACUAUGUACUUCGGUACAUAGUAUCAGAAGGCAUAUUGA | – | – | 54.8 | 41.9 |
| AUUGUGUGAGGAUAUUAGUAGUAGAUGAAUGGAGUUGUGGCUGAGAAGGCACAUGAGGAUCACCCAUGUUCCUU | – | – | 22.3 | 25.9 |
| GUGUACAUAUCAGGAUAUCUAUUUCCUACAUGAGGAUCACCCAUGUAGGUGAUCACCCAAGUAAAGGAGAAGGGAUAUGUAUAC | 78.7 | 24.5 | – | – |
| GCAGGUUAAGUCAGGAUAUACCUAUGGAUACAUAGGUAGAAGGGACAUGAGGAUCACCCAUGUGCCUCGCCUGC | – | – | 17.7 | 69.3 |
| CUAAUGUGAGGAUAUGGUGUUGAUCGCAGGAAGGAGAUUCUCCAGAAGGCACAUGAGGAUCACCCAUGUAGUGA | – | – | 103 | 51.1 |
| UGCUAGUGAGGAUAUGCUGGAAUAAAGAUUUGACGUGGCGAACAUGAGGAUCACCCAUGUAGAAGGCACAAUAC | – | – | 12.8 | 15.7 |
| AGCCACAGUUCAGGAUAUGCGGGCCGACUGGUAGCAGAAGGGAACAUGAGGAUCACCCAUGUAGGUCAUACGGGCUACGUCGAA | – | – | 11.6 | 45.6 |
| GGUGGACAUGAGGAUCACCCAUGUGAGGAUAUCGGCCGGUUCGUGGUGGCUGGCGUCUCGAGAAGGCACAUAGU | – | – | 153 | 129 |
| UUAUUUAUACAAGGAUAUCUAUUAUAUUCACAUCCUACAUGAGGAUCACCCAUGUUAUAUAUUUUAGAGAAGGUGUAUUGUCUG | 27.2 | 30.8 | – | – |
| UUGGAGUACGUAGGAUAUGUAGGAUUUUCCUACAUGAGGAUCACCCAUGUUAGCAUGGAAGAAGGACAGAAGGACGUGCUCCAU | 1040 | 78.1 | – | – |
| GUGGUGUAGAUACAGGAUAUGUUGCUCGUAACAUGAGGAUCACCCAUGUAUCUAUGAGAAUAAAUGCAGAAGGGUGCACACCACU | 549 | 30.1 | – | – |
| AUAGCAUACCGAGGAUAUUCAUAUAAUAAAUAAACAUGAGGAUCACCCAUGUGGCGAAAGCCUAGGGAGAAGGCGGAAUGCUAC | 225 | 25.3 | – | – |
| CUUUUGUGAGGAUAUCAGUAGUAAAAAAAUAAAAUUACUACUGAGAAGGCACAUGAGGAUCACCCAUGUCUUUC | – | – | 122 | 76.8 |
| CGUAGGAUGCAGAAGGCAUGAACAUGAGGAUCACCCAUGUCAAAAUACAUGAGGAUAUGCAUCCUACGAAAAGUGCGAAAGCAC | 4.62 | 4.3 | – | – |
| AAAAAAAAAACUCAGGAUAUAGAUUGUUGAACAUGAGGAUCACCCAUGUAGUGAAAAGCGAAAAACUAGAAGGGAGGAAAAAAAAA | 82.5 | 46 | – | – |
| UGGAAACAUGAGGAUCACCCAUGUAAAAGGUGGUUAGGAUAUGCAAAACGGAAAACGAAAGCAGAAGGGACAAAAA | 412 | 302 | – | – |
| AUCAGCUCGUCAGGAUAUACGUCACUGCGUCAGCAGUGUGGUAAGAUCACAUGAGGAUCACCCAUGUAGAAGGGACGAGCUCAU | – | – | 13.9 | 322 |
| AGUAAGAUGCAGAAGGUGUUAGCUAGAGCUACGACAUGAGGAUCACCCAUGUAAAACCGCCCGUACAAGGAUAUGCAUCUUACA | 6.12 | 5.54 | – | – |
| ACUAGAUGAGGAUAUGCAUAUUUUCGUGUUCUUCUAGAUUAACAUGAGGAUCACCCAUGUAGAAGGCGUCAUUA | – | – | 16.5 | 20.3 |
| GACUUCUCUGAGGAUAUUGCAUCAUACGAUUUAUAAGAAGGCAGAACAUGAGGAUCACCCAUGUGGGUUUCUAG | – | – | 59 | 108 |
| CGUAAGAUGCAGAAGGUGUUAGCUAGAGCUACGACAUGAGGAUCACCCAUGUACUAGAAACAGUACAAGGAUAUGCAUCUUACA | 17.3 | 5.75 | – | – |
| AUUUUAAUGUCAGGAUAUGUUAGUUUAUACAUAGUAGAAGGGAUAAUUAUACUCAUGUACAUGAGGAUCACCCAUGUUAAAUAA | 163 | 98.1 | – | – |
| UGUUACUAGUAAGGAUAUACUUGCGAUUAGCUUGUAGAAGGUACAGUCUUUUGUAUAACAUGUUUACAUGAGGAUCACCCAUGU | 10.7 | 8.69 | – | – |
| AUCAGCUCGUCAGGAUAUACGUCACUGCGUCAGCAGUGUGGUAAGAUCACAUGAGGAUCACCCAUGUAGAAGGGACUAGCUGAU | – | – | 14.8 | 294 |
| CUAUGAACGAUAGGAUAUACUGAGGUUGAGUGGGUAGAAGGAUCGAUAGUGGAGAAGACAUGAGGAUCACCCAUGUUAUGGAUU | 552 | 170 | – | – |

| Sequence | apparent Kd [1] [nM] | apparent Kd [2] [nM] | apparent Kd [3] [nM] | apparent Kd [4] [nM] |
| --- | --- | --- | --- | --- |
| CGCAAGUCAGGAUAUUCGACUGGUAAAUCUGUGGAUCAGUAGGAGAAGGGACAUGAGGAUCACCCAUGUUUGUA | – | – | 29.5 | 35.9 |
| GGAGAGGACAGAGGAUAUACGUGCUAGAGAUACUAGCAAAAUUUCCUCACAUGAGGAUCACCCAUGUAGAAGGCUGUCCUAUCG | – | – | 16.6 | 309 |
| CGAUGUUAUGCAGGAUAUCUCUCUUGAAUGCGGAGAGAAGGGCAUAGGGAGACAUACGCCUUAUUACAUGAGGAUCACCCAUGU | – | – | 9.02 | 7.92 |
| AUCAGCUAGUCAGGAUAUACGUCACUGCGUCAGCAGUGUGGUAAGAUCACAUGAGGAUCACCCAUGUAGAAGGGACGAGCUGAU | – | – | 14.2 | 295 |
| CGACACCACACAGGAUAUGCUGGACUUUGUCCAGCAGAAGGGUGUAAACAUGAGGAUCACCCAUGUAUGGUGUCGAAAUUUAAU | 382 | 21.1 | – | – |
| UUUAUAAAUUAGAAGGCGAGAUGAAUUACAAUAGACAUGAGGAUCACCCAUGUGUACCCAUGUCUUGAGGAUAUAGUCAUAUAU | 132 | 48 | – | – |
| UAGCUCCAUGUGAGGAUAUAGACUCGGACCCGGGAUUAGAAGGUACAUGAGGAUCACCCAUGUAUCCAACUUGU | – | – | 15.3 | 16.6 |
| AGUCAUACAGGAUAUACAUGAGGAUCACCCAUGUAAAUCCUAAAUGGGUGAUCCUCAUGUAGAAGGGUAUGACA | – | – | 20.7 | 17.1 |
| CUGUAGAUAUCAGGAUAUCUAUUUCCUACAUGAGGAUCACCCAUGUAGGUGAUCAGCCAAGUAAAGGAGAAGGGAUAUCUAUAG | 38.5 | 11 | – | – |
| AAUCAGCGAGGAUAUACAGAUUCUGGGUGCGGCUCGGCGAGACAUGAGGAUCACCCAUGUAGAAGGUGCUAGCC | – | – | 37.9 | 43.8 |
| GGGUACAUCGGAGGAUAUCAUGUAAAUACAUGAGGAUCACCCAUGUCGAUGGAGACAUCGGAGAUUAAGAAGGCCGAUGUACCG | 801 | 842 | – | – |
| AAUAUGUUAGGAUAUGCUGCUCGUCACAAAAGUGAUGAGUAGCAGAAGGGACAUGAGGAUCACCCAUGUAAAGA | – | – | 36.6 | 29.6 |
| GUCGUGCGGCUUUGCUGUACGAGUACAUGAGGAUCACCCAUGUAGGAUAUGGUUCGCUUUGCGUGCCAGAAGGGCGUGCGUUGU | – | – | 28.7 | 28.1 |
| AUUUUAAUGUCAGGAUAUGUUAGUUAAUACAUAGUAGAAGGGAUAAUUAUACUCAUGUACAUGAGGAUCACCCAUGUUAAAUAA | 151 | 80.7 | – | – |
| UUCGUGCAGCUUUGCUGUACGCGUACAUGAGGAUCACCCAUGUAGGAUAUGGUAGGCAAAGUUUACUAGAAGGAUAUAGUGAUC | – | – | 13.2 | 14.3 |
| AGAAACUACGAGAAGGACAUGAGAACCUUCAUUUACAUGAGGAUCACCCAUGUAGGAUAUCGUAGUUUCAGGAUCGUGAGAUCA | – | – | 45.6 | 232 |
| CUCGAGUCAAGGCUCGCGAGUACACAGGAUAUGAAAAGUCACAUGAGGAUCACCCAUGUCCAAAAUCAGAAGGGUGAGACUAAG | 764 | 222 | – | – |
| UAUGGUAAAGUCAGGAUAUACGUACAUCGUUCUAGGUAGAAGGGACAUGAGGAUCACCCAUGUAUGGUAGUGUU | – | – | 106 | 107 |
| GCGCGGUAAGGAUAUCUGCACGGAAACAUGAGGAUCACCCAUGUUCAGAUGAUUCUUAUAAGAGAAGGUACUGACA | – | – | 17.4 | 19.1 |
| UAGUAUAAGGGCAUUAAACAUGAGGAUCACCCAUGUACGAUAGAGGAUAUGCAUUUCAGUUUAGAGUAGAAGGUUAGAGAAUUU | – | – | 42.1 | 42.9 |
| CUAGACUGAUCAGGAUAUCAUCGCGUGGUGUAUCCCUGUGAUUACAUGAGGAUCACCCAUGUGCAUGAGAAGGGAUUACUAUGU | – | – | 54.7 | 30 |
| UUGGACGUCGUAGGAUAUGUAGGAUAUUCCUACAUGAGGAUCACCCAUGUGGACAUGGAAGAAGGACAGAAGGACGAUGUCCAU | 63.7 | 4.7 | – | – |
| AAAAAACAUGAGGAUCACCCAUGUGAGGAUAUUAAAAAUAAGAAGGCAUAAAAAAAAAUAAGAAGGCACAUGAA | – | – | 31.7 | 44.8 |
| UUUUAACAUGAGGAUCACCCAUGUGAGGAUAUCGAAAUUUAUAUUAAUAUUAAUAAUACGAGAAGGCACAUUUU | – | – | 80.7 | 79.8 |
| AUGUUGAGCAGUGUAUUAAGAUCACAUGAGGAUCACCCAUGUAGAAGGUAUGAGCUGAUCGCUCAUAAGGAUAUACAUCACUGC | – | – | 69.9 | 119 |
| UUGGACGUCGUAGGAUAUGUAGGAUAUUCCUACAUGAGGAUCACCCAUGUUGACAUGGAAGAGGGACAGAAGGACGAUGUCCAU | 606 | 30.5 | – | – |
| UAUAUAUAGUAAGGAUAUGUAUAUAUUUUAUAAACAGAAGGUACUGACAUGAGGAUCACCCAUGUUUUAGUGUGGGCAUGUAGA | – | – | 72.1 | 109 |
